# From ChEMBL document CHEMBL1128487, “Reduced-size antagonists of luteinizing hormone-releasing hormone active in vitro” (1995)
# Square brackets hold non-standard residues; d marks the D form. Peptide text beside a SMILES is read from it. * marks the point of attachment. ξ: configuration not given here. 2Nal = N[C@@H](Cc1ccc2ccccc2c1)C(=O)O; ξLys(iPr) = CC(C)NCCCCC(N)C(=O)O; Picolinoyl = O=C(c1ccccn1)*; ξR = N=C(N)NCCCC(N)C(=O)O
# What was measured:
# [1] = biological target: T1, Gonadotropin-releasing hormone receptor (Rattus norvegicus) (UniProt P30969); experiment: In vitro inhibition of LH release was determined in rat pituitary cells at a dose of 100 ug of analogue and 1 ng of LHRH; assay type: functional, cell-based; details: Pituitary gland cell
# T1 sequence (whole entry): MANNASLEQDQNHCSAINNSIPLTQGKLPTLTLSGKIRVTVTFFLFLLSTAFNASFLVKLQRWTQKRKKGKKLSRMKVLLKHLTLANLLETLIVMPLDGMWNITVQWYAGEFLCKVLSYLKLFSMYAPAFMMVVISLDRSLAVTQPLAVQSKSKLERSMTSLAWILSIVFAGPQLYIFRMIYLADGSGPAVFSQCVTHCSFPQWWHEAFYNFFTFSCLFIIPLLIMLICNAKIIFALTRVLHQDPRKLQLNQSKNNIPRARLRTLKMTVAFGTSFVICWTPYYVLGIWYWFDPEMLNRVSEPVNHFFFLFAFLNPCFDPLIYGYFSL
# How it was run: (§1)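 Anterior pituitaries from female Sprague-Dawley rats (240-260 g, 18 rats) were minced and dispersed in Gey's solution with trypsin, DNase I and LBBI. Cells were plated in DMEM with 0.45% glucose, 25 mM HEPES, serum, T and 100 nM dexamethasone at about 3.0 × 10^5 cells/mL and cultured 4 days at 37 °C in 8% CO2. Cells were then exposed to antagonist plus 1 ng LHRH in Gey's solution with 0.3% glucose for 2 h. LH in the medium was measured by RIA as ng/mL of RP-3.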
# [2] = biological target: T1, Gonadotropin-releasing hormone receptor (Rattus norvegicus); experiment: In vitro antagonistic activity against LH release in rat pituitary cells for control.; assay type: functional, cell-based; details: Pituitary gland cell; how it was run: as §1
# Rattus norvegicus [3] = species on record: Rattus norvegicus; experiment: In vitro inhibition of LH release in rat pituitary cells at a dose of 1 ng LHRH in absence of the compound.; assay type: functional, Pituitary gland cell; design: unit: ng/mL; how it was run: as §1
# [4] = biological target: T1, Gonadotropin-releasing hormone receptor (Rattus norvegicus); experiment: In vitro inhibition of LH release in rat pituitary cells at a dose of 1 ug of analogue and 1 ng of LHRH.; assay type: functional, cell-based; details: Pituitary gland cell; how it was run: as §1
# [5] = biological target: T1, Gonadotropin-releasing hormone receptor (Rattus norvegicus); experiment: In vitro inhibition of LH release was determined in rat pituitary cells at a dose of 30 ug of analogue and 1 ng of LHRH; assay type: functional, cell-based; details: Pituitary gland cell; how it was run: as §1
# [6] = biological target: T1, Gonadotropin-releasing hormone receptor (Rattus norvegicus); experiment: In vitro inhibition of LH release determined in rat pituitary cells at a dose of 3 ug of analogue and 1 ng of LHRH; assay type: functional, cell-based; details: Pituitary gland cell; how it was run: as §1
# [7] = biological target: T1, Gonadotropin-releasing hormone receptor (Rattus norvegicus); experiment: In vitro inhibition of LH release was determined in rat pituitary cells at a dose of 10 ug of analogue and 1 ng of LHRH; assay type: functional, cell-based; details: Pituitary gland cell; how it was run: as §1
# [8] = biological target: T1, Gonadotropin-releasing hormone receptor (Rattus norvegicus); experiment: In vitro inhibition of LH release was determined in rat pituitary cells at a dose of 0.1 ug of analogue and 1 ng of LHRH; assay type: functional, cell-based; details: Pituitary gland cell; how it was run: as §1
# [9] = biological target: T1, Gonadotropin-releasing hormone receptor (Rattus norvegicus); experiment: In vitro inhibition of LH release was determined in rat pituitary cells at a dose of 0.3 ug of analogue and 1 ng of LHRH; assay type: functional, cell-based; details: Pituitary gland cell; how it was run: as §1
# Rattus norvegicus [10] = experiment: In vivo anti-ovulatory activity (AOA) against LHRH was determined at a dose of 1000 ug in 6 rats; assay type: functional
# How it was run: (§2)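 Female 4-day cycling rats received a single subcutaneous injection of analog in corn oil between 12 and 12:30 p.m. Ova were counted on estrus. Activity is given as the number of ovulating rats over the total rats at each dose.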
# Rattus norvegicus [11] = experiment: In vivo anti-ovulatory activity (AOA) against LHRH was determined at a dose of 100 ug in 6 rats; assay type: functional; how it was run: as §2
# Rattus norvegicus [12] = experiment: In vivo anti-ovulatory activity (AOA) against LHRH was determined at a dose of 1000 ug in 9 rats; assay type: functional; how it was run: as §2
# [13] = biological target: T1, Gonadotropin-releasing hormone receptor (Rattus norvegicus); experiment: In vitro inhibition of LH release was determined in rat pituitary cells at a dose of 0.03 ug of analogue and 1 ng of LHRH; assay type: functional, cell-based; details: Pituitary gland cell; how it was run: as §1
# Rattus norvegicus [14] = experiment: In vivo anti-ovulatory activity (AOA) against LHRH was determined at a dose of 1 ug in 6 rats; assay type: functional; how it was run: as §2
# Rattus norvegicus [15] = experiment: In vivo anti-ovulatory activity (AOA) against LHRH was determined at a dose of 10 ug in 6 rats; assay type: functional; how it was run: as §2
SMILES,Activity [1],Activity [2],Activity [4],Activity [5],Activity [6],Activity [7],Activity [8],Activity [9],Activity [13],Activity (Rattus norvegicus [3]),AOA (Rattus norvegicus [10]),AOA (Rattus norvegicus [11]),AOA (Rattus norvegicus [12]),AOA (Rattus norvegicus [14]),AOA (Rattus norvegicus [15])
CC(=O)N[C@@H](Cc1ccc2ccccc2c1)C(=O)N[C@@H](C)C(N)=O (Ac-[2Nal]-Ala-NH2),16,3.5,148,88,153,124,,,,153,,,,,
CC(=O)NC(Cc1ccc2ccccc2c1)C(=O)N[C@@H](CO)C(=O)N[C@@H](Cc1ccc(O)cc1)C(=O)NC(Cc1ccc2ccccc2c1)C(=O)N[C@@H](CC(C)C)C(=O)N[C@@H](CCCN=C(N)N)C(=O)N1CCC[C@H]1C(=O)N[C@H](C)C(N)=O (stereo in doubt),,5.3,7,,3,,37,12,,236,6,6,,,
CCNC(=O)[C@@H]1CCCN1C(=O)[C@H](CCCN=C(N)N)NC(=O)[C@H](CC(C)C)NC(=O)[C@@H](Cc1ccc2ccccc2c1)NC(=O)[C@H](Cc1ccc(O)cc1)NC(=O)[C@H](CO)NC(=O)[C@@H](Cc1ccc2ccccc2c1)NC(C)=O,,3.2,3,,,,5,4,45,153,,6,2,,
CC(=O)NC(Cc1ccc2ccccc2c1)C(=O)N[C@@H](Cc1ccc(Cl)cc1)C(=O)N[C@@H](Cc1cccnc1)C(=O)N[C@@H](CO)C(=O)N[C@@H](Cc1ccc(O)cc1)C(=O)NC(Cc1ccc2ccccc2c1)C(=O)N[C@@H](CC(C)C)C(=O)N[C@@H](CCCN=C(N)N)C(=O)N1CCC[C@H]1C(=O)N[C@H](C)C(N)=O (stereo in doubt),,3.8,4,,,,4,4,8,149,,,,5,0
CC(=O)N[C@H](Cc1ccc2ccccc2c1)C(=O)N[C@H](Cc1cccnc1)C(=O)N[C@@H](CO)C(=O)N[C@@H](Cc1ccc(O)cc1)C(=O)N[C@H](Cc1ccc2ccccc2c1)C(=O)N[C@@H](CC(C)C)C(=O)N[C@@H](CCCN=C(N)N)C(=O)N1CCC[C@H]1C(=O)N[C@H](C)C(N)=O,,3.8,3,,,,14,6,28,149,4,6,,,6
CCNC(=O)[C@@H]1CCCN1C(=O)[C@H](Cc1ccc2ccccc2c1)NC(C)=O (Ac-[2Nal]-Pro-NHEt),14,3.1,135,59,141,101,,,,145,,,,,
CC(=O)NC(Cc1ccc2ccccc2c1)C(=O)N[C@@H](Cc1ccc(Cl)cc1)C(=O)N[C@@H](CO)C(=O)N[C@@H](Cc1ccc(O)cc1)C(=O)NC(Cc1ccc2ccccc2c1)C(=O)N[C@@H](CC(C)C)C(=O)N[C@@H](CCCN=C(N)N)C(=O)N1CCC[C@H]1C(=O)N[C@H](C)C(N)=O (stereo in doubt),,3.8,6,,,,29,14,39,149,6,6,,,
CC(=O)N[C@@H](Cc1ccc2ccccc2c1)C(=O)N[C@@H](CCCN=C(N)N)C(=O)N[C@@H](C)C(N)=O,69,3.5,151,66,145,101,,,,153,,,,,

# Further lines, with some results ahead:
Activity [1],Activity [2],Activity [4],Activity [5],Activity [6],Activity [7],Activity [8],Activity [9],Activity [13],SMILES,Activity (Rattus norvegicus [3]),AOA (Rattus norvegicus [10]),AOA (Rattus norvegicus [11]),AOA (Rattus norvegicus [12]),AOA (Rattus norvegicus [14]),AOA (Rattus norvegicus [15])
118,3.5,186,128,150,144,,,,CC(=O)N[C@@H](Cc1ccc2ccccc2c1)C(=O)N[C@@H](CCCCNC(=O)c1ccccn1)C(=O)NC(CCCCNC(C)C)C(=O)N1CCC[C@H]1C(N)=O (some centres undefined) (Ac-[2Nal]K(Picolinoyl)[ξLys(iPr)]P-NH2),153,,,,,
98,2.3,145,122,158,147,,,,CCNC(=O)[C@@H]1CCCN1C(=O)[C@H](CCCN=C(N)N)NC(=O)[C@H](CC(C)C)NC(=O)[C@H](Cc1ccc2ccccc2c1)NC(=O)[C@H](Cc1ccc2ccccc2c1)NC(C)=O (Ac-[2Nal][2Nal]LRP-NHEt),156,,,,,
71,3.1,145,113,139,129,,,,CC(=O)N[C@@H](Cc1ccc2ccccc2c1)C(=O)N[C@@H](CCCCNC(=O)c1ccccn1)C(=O)N1CCC[C@H]1C(N)=O,145,,,,,
64,2.3,145,105,158,142,,,,CC(=O)N[C@@H](Cc1ccc2ccccc2c1)C(=O)NC(CCCCNC(=O)c1ccccn1)C(=O)N[C@@H](CCCCNC(=O)c1ccccn1)C(=O)NC(CCCN=C(N)N)C(=O)NC(C)C(N)=O (stereo in doubt),156,,,,,
63,3.5,148,136,145,132,,,,CC(=O)N[C@@H](Cc1ccc2ccccc2c1)C(=O)N[C@@H](CCCCNC(=O)c1ccccn1)C(=O)NC(CCCN=C(N)N)C(=O)N1CCC[C@H]1C(N)=O (some centres undefined) (Ac-[2Nal]K(Picolinoyl)[ξR]P-NH2),153,,,,,
9,3.1,148,25,120,88,,,,CCNC(=O)[C@@H]1CCCN1C(=O)[C@H](CCCN=C(N)N)NC(=O)[C@H](CC(C)C)NC(=O)[C@H](Cc1ccc2ccccc2c1)NC(C)=O (Ac-[2Nal]LRP-NHEt),145,,,,,
